An excerpt weighted towards active compounds, which were near 2.6% of everything screened.
PolyA inhibitor = inhibitors of polyadenylation in S. cerevisiae; S. cerevisiae SKY197-pL101 polyadenylation reporter, beta-gal luminescence; efflux-impaired pdr1/pdr3 knockout yeast; score 100 = 6 SD above DMSO; activity score, % at 12 µM; 300,000 tested, 0.02% active; AID 1875;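 active means lowest replicate activity score at least 50, where 100 means six control SD above control mean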;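 further: yeast exposed to compound for 9 h at 30 °C; higher score means more reporter readthrough which indicates perturbed polyadenylation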
AHR act = activates the human aryl hydrocarbon receptor; AID 2796; activation, % at 5 µM; P35869; 320,000 tested, 2.5% active; AHR-responsive luciferase reporter cells, luminescence; in the data active means activation above about 47%
procasp3 activ = procaspase-3 (human) activation | activation, % at 8.5 µM | P42574 | recombinant procaspase-3 D3A, Ac-DEVD-pNA absorbance 405 nm | AID 463141 | 330,000 tested, 0.11% active;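 active means activation above the mean of all tested compounds plus 3 SD, cut at about 21% in these data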
Target sequence (P42574 whole entry D9A/D28A/D175A): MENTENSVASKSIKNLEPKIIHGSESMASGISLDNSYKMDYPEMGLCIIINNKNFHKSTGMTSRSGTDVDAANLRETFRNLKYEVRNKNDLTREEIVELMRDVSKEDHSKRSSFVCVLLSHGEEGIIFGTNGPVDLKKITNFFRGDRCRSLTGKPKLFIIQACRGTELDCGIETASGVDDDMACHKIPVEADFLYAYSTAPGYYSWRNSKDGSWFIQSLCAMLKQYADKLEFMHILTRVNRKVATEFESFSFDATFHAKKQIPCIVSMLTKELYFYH
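material = Procaspase-3 D3A mutant | probe or stimulus = Ac-DEVD-pNA | compound = single dose, 8.5 µM nominal compound, 0.8% DMSO | timing = 1 h preincubation, 2 h reaction | measured by = 405 nm absorbance of p-nitroaniline, reads at 0 and 120 min | benchmarks = DMSO-only low control, 5 µM PC-3 D3A high control | repeats = singlicate, each compound tested once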
proCasp7 act = counter-screen: procaspase-7 (human) activation; recombinant procaspase-7, Ac-DEVD-pNA absorbance 405 nm; D23A/D198A/D206A triple mutant, cannot self-cleave; scale: DMSO 0, 5 µM enzyme 100; activation, % at 8.5 µM; 330,000 tested, 0.093% active; AID 463210;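 active means percent activation above the screen-wide mean plus 3 SD, cut at about 25% in these data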
Target sequence (P55210 whole entry D23A/D198A/D206A): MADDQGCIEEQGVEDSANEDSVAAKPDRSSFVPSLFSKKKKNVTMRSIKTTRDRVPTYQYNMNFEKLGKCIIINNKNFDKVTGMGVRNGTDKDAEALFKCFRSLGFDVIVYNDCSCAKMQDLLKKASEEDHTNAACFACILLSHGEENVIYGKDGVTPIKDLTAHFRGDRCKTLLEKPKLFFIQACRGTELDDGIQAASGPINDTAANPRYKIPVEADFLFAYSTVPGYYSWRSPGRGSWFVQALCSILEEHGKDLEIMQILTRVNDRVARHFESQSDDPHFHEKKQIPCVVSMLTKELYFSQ
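Assay system: Uncleavable procaspase-7 mutant enzyme | Input: 2 µM procaspase-7 mutant as dispensed | Timing: 1 h compound preincubation, 2 h substrate cleavage, 25 °C | Repeats: One well per compound | Control set: DMSO wells as 0%, DMSO with 5 µM added PC-7 as 100% | Technique: Epi-absorbance of released pNA at 405 nm, two timepoints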
AHR act cf = confirmation of human aryl hydrocarbon receptor activators. AID 2845. activation, % at 9 µM. shares compounds with AHR act. human cells, AHR-responsive luciferase reporter, luminescence. 2,300 tested, 87% active; in the data active means activation above about 49%;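 further: HepG2 hepatoma cells carrying a DRE-driven firefly luciferase reporter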
PXR counter = activates human PXR in AHR activator counter-screen | shares compounds with AHR act | cell-based PXR reporter, luciferase luminescence | activation, % at 11.6 µM | 2,300 tested, 88% active | AID 434939; in the data active means activation above about 11%;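 further: human hepatoma DPX-2 cells expressing full-length human PXR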
Of the large screens only hits and unclear results are named; the others gave an inactive call (follow-up assays come after a bar, where shown).

COCCN(CC(=O)Nc1ccccc1C(F)(F)F)C(=O)/C=C/c1ccc2ccccc2n1	none (no result: PolyA inhibitor)
Cc1nc(N2CCOCC2)nc(Oc2ccccc2)c1[N+](=O)[O-]	none
Cc1cc(NCCOCCO)n2ncc(-c3ccc(Cl)cc3)c2n1	AHR act 126.2 | AHR act cf 142.1 | PXR counter 27.7
CCOC(=O)C1CCCN(c2c(NCCc3ccc(Cl)cc3)c(=O)c2=O)C1 (stereo not given)	none
COc1cccc(NC(=O)Nc2cc(NC(=O)Nc3cccc(OC)c3)c(C)nc2C)c1	AHR act 91.0 | AHR act cf 50.2 | PXR counter 15.3
CC(=O)c1c(C)[nH]c(C(=O)Nc2ccc(Cl)cc2)c1C	none
COc1ccccc1CNC(=O)CSC(=S)N1CCCC1	none
CCN(CC)c1ccc(/C=N/N(c2ccccc2)c2ccccc2)c(O)c1	AHR act 94 | AHR act cf 90 | PXR counter 97
CCOc1ccccc1C(=O)NCC(=O)Nc1ccc2c(c1)OCO2	AHR act 83.4 (no result: PolyA inhibitor) | AHR act cf 100.2 | PXR counter 102.4
Nc1cccc2c1C(=O)N(CCOc1ccc(F)cc1)C2=O	AHR act 98 | AHR act cf 87 | PXR counter 29
COc1ccc(NC(=O)N2CC(C)OC(C)C2)cc1OC (stereo not given)	none
C=CCNc1ncnc2c1[nH]c1ccc(Cl)cc12	AHR act 110 | AHR act cf 113 | PXR counter 44
CCn1ncc(/C=N/NC(=O)c2ccc3c(c2)OCO3)c1C	none
COc1ccccc1CCC(=O)Nc1ccc(S(=O)(=O)Nc2nccs2)cc1	none
COc1ccc(OC)c(C2C(C(=O)Nc3nc4ccccc4s3)=C(C)NC3=C2C(=O)CCC3)c1 (stereo not given)	none
CCOC(=O)c1sc(N/N=C/c2ccc(N(C)C)cc2)nc1C	AHR act 130 | AHR act cf 86 | PXR counter 11
O=C(C(=O)N1CCN(c2ccccc2)CC1)c1cn(CC(=O)N2CCCCCC2)c2ccccc12	none
Clc1cccc(Cl)c1/C=C/c1ccn[nH]1	none
Cc1ccc(S(=O)(=O)N2CCOC23CCN(C(=O)c2ccccc2Br)CC3)cc1	none
N#C/C(=C/c1cccs1)c1nc2ccccc2[nH]1	AHR act 117.3 | AHR act cf 125.0 | PXR counter 22.4
CCNS(=O)(=O)c1ccc(NC(=O)Nc2ccc3c(c2)OCO3)cc1	none
Cc1ccc2[nH]c3c(c2c1)CCC3=O	PolyA inhibitor inconclusive
Cn1cc(C(=O)Nc2ccc(Cl)cc2)c(C(F)(F)F)n1	AHR act 107 | AHR act cf 101 | PXR counter 27
COc1cc(-c2cc(-c3ccc(N)cc3)[nH]c(=O)c2C#N)cc(OC)c1OC	AHR act 101.3 | AHR act cf 84.1 | PXR counter 17.3
COc1cc2c(cc1NC(=O)CSc1ccccn1)oc1ccccc12	AHR act 105 | AHR act cf 91 | PXR counter 16
O=C(Nc1ccccc1)C1CCN(S(=O)(=O)c2ccc3c(c2)OCCO3)CC1	none
Cc1c(C(=O)Nc2ccccn2)oc2ccccc12	AHR act 115 | AHR act cf 212 | PXR counter 21
O=C(NC(=S)Nc1sc2c(c1C(=O)O)CCCC2)c1ccccc1	AHR act 81 | AHR act cf 112 | PXR counter 16
Cn1c2ccc(F)cc2c2nc3ccccc3nc21	none
CN(Cc1ccco1)S(=O)(=O)c1ccc(CN2C(=O)c3cccnc3C2=O)s1	none
CN(C)c1ccc(Nc2nc(N)c([N+](=O)[O-])c(N3CCOCC3)n2)cc1	AHR act 82 | AHR act cf 68 | PXR counter 39
Cc1ccc(O)c(N)c1	none (no result: PolyA inhibitor)
O=C1c2cccc3cccc(c23)C(=O)N1CCCSc1ncn[nH]1	AHR act 101 | AHR act cf 88 | PXR counter 57
CC(=O)c1c(C)[nH]c(C(=O)Nc2cccc(S(=O)(=O)N3CCOCC3)c2)c1C	AHR act 100 | AHR act cf 78 | PXR counter 34
Cc1ccc(-c2nc3ncccc3o2)cc1NC(=O)c1ccco1	none
CCC(C)Nc1nc(N)c([N+](=O)[O-])c(Nc2cc(OC)ccc2OC)n1 (stereo not given)	AHR act 80 | AHR act cf 127 | PXR counter 76
Cc1ccc(-c2nc3ncccc3o2)cc1NC(=O)C(C)(C)C	AHR act 91 | AHR act cf 91 | PXR counter 32
O=C1CC(c2ccccc2)CC(O)=C1C=Nc1ccc(O)cc1 (stereo not given)	AHR act 83 | AHR act cf 67 | PXR counter 14
N#CCc1nn2c3c(cnc2c1C#N)C(=O)CCC3	none
Cc1nc2ccccc2c(=O)n1/N=C/c1ccco1	none
COc1cccc(C(=O)O/N=C(\N)c2ccc([N+](=O)[O-])cc2)c1	AHR act 79.2 | AHR act cf 74.6
COc1cc(S(=O)(=O)NC2CCCCC2C)ccc1F (stereo not given)	none
COc1ccc(NC(=O)CN(c2ccc(OC)c(Cl)c2)S(=O)(=O)c2ccccc2)cc1	none
Cn1cc(/C=C2\SC(=S)N(N3CCOCC3)C2=O)c2ccccc21	AHR act 107 | AHR act cf inactive | PXR counter inactive
CCC(CC)c1nnc(NC(=O)COc2ccc3c(c2)OCO3)s1	none
Cc1ccccc1C(=O)NC(=S)NCCc1ccccc1	AHR act 86 | AHR act cf 104 | PXR counter 27
c1ccc(CCNc2ncnc3scc(C4COc5ccccc5O4)c23)cc1 (stereo not given)	AHR act 99 | AHR act cf 100 | PXR counter 23
Cc1cc(=O)[nH]c(N/N=C/c2ccc(Br)s2)n1	AHR act 81 | AHR act cf 66
CNC(=O)c1c(NC(=O)c2nc3ccccc3s2)sc2c1CCC2	AHR act 112 | AHR act cf 79 | PXR counter 29
COc1ccccc1C(=O)NCCC(=O)N1CCN(c2cccc(C(F)(F)F)c2)CC1	none
Cn1c(=O)c(/C=C/c2ccc(F)cc2)nc2ccccc21	none (no result: AHR act, procasp3 activ, proCasp7 act)
COc1ccc(Nc2nc(N)nc(CSc3nnc(N)s3)n2)cc1	AHR act 112 | AHR act cf 110 | PXR counter 15
Cc1cc(N/N=C/c2ccccc2O)nc(-c2ccccc2O)n1	AHR act 119 | AHR act cf inactive | PXR counter inactive
CCN(c1ccccc1)S(=O)(=O)c1nnc(NC(=O)C(C)C)s1	none
COc1ccccc1C(=O)NC(=S)/C=C1/N(C)c2ccccc2C1(C)C	AHR act 81 | AHR act cf inactive | PXR counter 100
Cc1ccc(C(=O)c2oc3ccccc3c2N)cc1	AHR act 113 | AHR act cf 138 | PXR counter 22

Compound activity (PubChem)
